Measured values of several laboratories.
Each line is one published result; the experiments were not run side by side.
Target: Glycogen synthase kinase-3 beta (GSK3B, Homo sapiens, UniProt P49841)

Cn1cc(-c2cccc(N3CCc4c(sc5c4CC(C)(C)C5)C3=O)c2CO)cc(Nc2ccncn2)c1=O  inhibition (enzyme activity; inhibitor; 1 µM): -5%
COc1c2c(cc3c1OCO3)CC[N+](C)=C2  inhibition (enzyme activity; inhibitor; ADP detection; 100 µM): 24.8%
COc1ncccc1-c1cnn2ccc(N3CCN(C(=O)OC(C)C)CC3)nc12  remaining binding (binding; competition with immobilised ligand; 1 µM): 62%
Nc1ncc(-c2nc(N3CCOCC3)nc(N3CCOCC3)n2)c(C(F)F)n1  remaining binding (binding; competition with immobilised ligand; 10 µM): 74%
Cn1cncc1[C@](O)(COc1ccc(C#N)cc1-c1ccc(OC(F)(F)F)cc1)c1ccc(C#N)cc1  remaining binding (cell-free assay; competition with immobilised ligand; 1 µM): 93%
Cc1nn(C)cc1-c1nc2c(N3CCN(Cc4ccc(Cl)cc4)CC3)c(Cl)cnc2[nH]1  remaining binding (binding; competition with immobilised ligand; 1 µM): 68%
COc1cc2c(cc1-c1cc3cc4ccoc4cc3oc1=O)OCO2  inhibition (enzyme activity; inhibitor; ADP detection; 100 µM): 26.4%
C#Cc1n[nH]c2c(-c3cn([C@@H](C)c4ccccc4)c(=O)[nH]c3=O)cc(F)cc12  inhibition (enzyme activity; inhibitor; 0.1 µM): -3.5%
O=[N+]([O-])c1ccc([As](=O)(O)O)cc1  inhibition (enzyme activity; inhibitor; ADP detection; 100 µM): 5.2%
O=c1[nH]c2ccccc2n1C1CCN(Cc2ccc(-c3[nH]c4cc5ncnc5cc4nc3-c3ccccc3)cc2)CC1  remaining activity (enzyme activity; 0.5 µM): 113%
C#Cc1n[nH]c2c(-c3cn([C@@H](C)c4ccccn4)c(=O)[nH]c3=O)cc(F)cc12  inhibition (enzyme activity; inhibitor; 0.1 µM): -0.1%
Cn1cc(-c2cc(F)cc(N3CCn4c(cc5c4CCCC5)C3=O)c2CO)cc(Nc2ccc(N3CCN(C4COC4)CC3)cn2)c1=O  inhibition (enzyme activity; inhibitor; 0.1 µM): 5%
CC(C)(C)c1cc(C=C(C#N)C#N)cc(Br)c1O  remaining activity (enzyme activity; inhibitor; 0.5 µM): 107%
